Measured values from ChEMBL document CHEMBL4339256, “Antibacterial Salinaphthoquinones from a Strain of the Bacterium Salinispora arenicola Recovered from the Marine Sediments of St. Peter and St. Paul Archipelago, Brazil” (2019).
Activity calls are given as the source filed them. No cut-off for these calls is given here.

Columns and labels:
[1] = system: Staphylococcus aureus; assay: Antimicrobial activity against Staphylococcus aureus ATCC 29213 assessed as inhibition of microbial growth incubated for 24 hrs by broth microdilution assay; type: functional
Outline: (§1)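 Strains first grown on Mueller Hinton agar 24 h at 35 ± 2 °C, aerobic. Colonies were suspended in sterile 0.85% (w/v) NaCl and diluted into Mueller Hinton broth to a final 5 × 10^5 CFU/mL. Broth microdilution followed CLSI (2015), with 2-fold serial dilutions of compound and rifampicin as positive control. Plates were incubated under the same conditions. MIC was read as the lowest concentration with no visible growth.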

[2] = system: Staphylococcus aureus; assay: Antimicrobial activity against methicillin-resistant Staphylococcus aureus ATCC 43300 assessed as inhibition of microbial growth incubated for 24 hrs by broth microdilution assay; type: functional
Outline: (§2)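 Strains pre-grown on Mueller Hinton agar 24 h at 35 ± 2 °C aerobically; colonies suspended in 0.85% NaCl, then diluted in Mueller Hinton broth to a final 5 × 10^5 CFU/mL. Broth microdilution per CLSI (2015) with 2-fold serial compound dilutions; rifampicin positive control. Incubated as above; MIC read as lowest concentration with no visible growth.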

[3] = system: Enterococcus faecalis; assay: Antimicrobial activity against Enterococcus faecalis ATCC 29212 assessed as inhibition of microbial growth incubated for 24 hrs by broth microdilution assay; type: functional; outline: as §1
[4] = system: Enterococcus faecalis; assay: Antimicrobial activity against vancomycin-resistant Enterococcus faecalis ATCC 51212 assessed as inhibition of microbial growth incubated for 24 hrs by broth microdilution assay; type: functional; outline: as §2
[5] = system: Escherichia coli; assay: Antimicrobial activity against Escherichia coli ATCC 25922 assessed as inhibition of microbial growth incubated for 24 hrs by broth microdilution assay; type: functional, organism-based; outline: as §1

SMILES	MIC ([1]; ATCC 29213, 24 h) [µg/mL]	MIC ([2]; ATCC 43300, 24 h) [µg/mL]	MIC ([3]; ATCC 29212, 24 h) [µg/mL]	MIC ([4]; ATCC 51212, 24 h) [µg/mL]	MIC [1]	MIC [2]	MIC [4]	MIC [5]	MIC [3]
CC(=O)CC1(C)Oc2c(C)cc3c(c2C1=O)C(=O)C=C(N)C3=O (stereo unspecified)	125	125	125	125	–	–	–	–	–
Cc1cc2c(c(O)c1O)C(=O)C=C(N)C2=O	–	–	16	–	inactive	inactive	inactive	inactive	–
Cc1cc2c(c(C(=O)[C@@H](C)C3OC4[C@H](C)C(OC(=O)[C@H]4C)C3C)c1O)C(=O)C=C(N)C2=O (stereo partly specified)	–	–	–	–	inactive	inactive	inactive	–	inactive
Cc1cc(C)c(=O)oc1-c1c(O)c(C)cc2c1C(=O)C=C(N)C2=O	31	62	16	125	–	–	–	inactive	–
CO[C@H]1/C=C/O[C@@]2(C)Oc3c(C)c(O)c4c(O)c(c(/C=N/N5CCN(C)CC5)c(O)c4c3C2=O)NC(=O)/C(C)=C\C=C\[C@H](C)[C@H](O)[C@@H](C)[C@@H](O)[C@@H](C)[C@H](OC(C)=O)[C@@H]1C [RIFAMPIN]	≤ 0.03	≤ 0.03	≤ 0.03	≤ 0.03	–	–	–	–	–
Cc1cc(C)c(=O)oc1-c1c(O)c(C)cc2c1C(=O)C(N)=CC2=O	–	–	125	–	inactive	inactive	inactive	–	–
